Source: ChEMBL document CHEMBL3045292, “Synthesis and herbicidal activity of 2-(7-fluoro-3-oxo- 3,4-dihydro-2H-benzo[b][1,4]oxazin-6-yl)isoindoline-1,3-diones” (J Agric Food Chem, 2005)

Experiments:
[1] = Phytotoxicity against Glycine max (soybean) assessed as growth inhibition at 15 g/ha post-emergence treatment measured after 15 days by crop-selectivity assay; type: organism-based; conditions: in vivo, read-out: GI
[2] = Phytotoxicity against Oryza sativa (rice) assessed as growth inhibition at 150 g/ha pre-emergence treatment measured after 15 days by crop-selectivity assay; type: organism-based; conditions: in vivo, read-out: GI
[3] = Phytotoxicity against Oryza sativa (rice) assessed as growth inhibition at 30 g/ha post-emergence treatment measured after 15 days by crop-selectivity assay; type: organism-based; conditions: in vivo, read-out: GI
[4] = Phytotoxicity against Brassica rapa subsp. oleifera assessed as growth inhibition at 150 g/ha pre-emergence treatment measured after 15 days by crop-selectivity assay; type: organism-based; conditions: in vivo, read-out: GI
[5] = Phytotoxicity against Gossypium (cotton) assessed as growth inhibition at 7.5 g/ha post-emergence treatment measured after 15 days by crop-selectivity assay; type: organism-based; conditions: in vivo, read-out: GI
[6] = tested on: Zea mays; assay: Phytotoxicity against Zea mays (maize) assessed as growth inhibition at 7.5 g/ha pre-emergence treatment measured after 15 days by crop-selectivity assay; type: organism-based; conditions: in vivo, other, 360 h
Procedure, shortened: (§1)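 Compounds were formulated as 100 g/L emulsifiable concentrates, with DMF as solvent and Tween-80 as emulsifier, then diluted in water to the required rate. They were sprayed on pot-grown plants in a greenhouse, in clay soil (pH 6.5, 1.6% organic matter, 37.3% clay, CEC 12.1 cmol/kg). Untreated and DMF-treated plants served as controls. Percent growth inhibition was scored visually 15 days after treatment.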

[7] = tested on: Gossypium; assay: Phytotoxicity against Gossypium (cotton) assessed as growth inhibition at 15 g/ha pre-emergence treatment measured after 15 days by crop-selectivity assay; type: organism-based; conditions: in vivo, other, 360 h
[8] = Phytotoxicity against Oryza sativa (rice) assessed as growth inhibition at 15 g/ha pre-emergence treatment measured after 15 days by crop-selectivity assay; type: organism-based; conditions: in vivo, read-out: GI
[9] = Phytotoxicity against Brassica rapa subsp. oleifera assessed as growth inhibition at 30 g/ha post-emergence treatment measured after 15 days by crop-selectivity assay; type: organism-based; conditions: in vivo, read-out: GI
[10] = tested on: Setaria viridis; assay: Herbicidal activity against Setaria viridis (green foxtail) assessed as weed growth inhibition at 75 g/ha pre-emergence treatment […]; type: functional; conditions: read-out: GI
Procedure, shortened: (§2)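 Pot-grown plants in the greenhouse, in clay soil (pH 6.5, 1.6% organic matter, 37.3% clay, CEC 12.1 cmol/kg). Compound was made up as a 100 g/L emulsified concentrate (DMF, Tween-80), diluted in water and sprayed at 75 g ai/ha. Pre-emergence spraying was 24 h after sowing; post-emergence at two-leaf (dicots) or one-leaf (monocots) stage. Untreated and DMF controls. Percent growth inhibition scored visually 15 days post-treatment.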

[11] = tested on: Chenopodium album; assay: Herbicidal activity against fat hen Chenopodium album assessed as weed growth inhibition at 75 g/ha pre-emergence treatment […]; type: functional; conditions: read-out: GI; procedure, shortened: as §2
[12] = Phytotoxicity against Zea mays (maize) assessed as growth inhibition at 30 g/ha post-emergence treatment measured after 15 days by crop-selectivity assay; type: organism-based; conditions: in vivo, read-out: GI; procedure, shortened: as §1
[13] = tested on: Setaria viridis; assay: Herbicidal activity against Setaria viridis (green foxtail) assessed as weed growth inhibition at 75 g/ha post-emergence treatment […]; type: functional; conditions: read-out: GI; procedure, shortened: as §2
[14] = Phytotoxicity against Glycine max (soybean) assessed as growth inhibition at 7.5 g/ha post-emergence treatment measured after 15 days by crop-selectivity assay; type: organism-based; conditions: in vivo, read-out: GI
[15] = Phytotoxicity against Glycine max (soybean) assessed as growth inhibition at 30 g/ha post-emergence treatment measured after 15 days by crop-selectivity assay; type: organism-based; conditions: in vivo, read-out: GI
[16] = Phytotoxicity against Oryza sativa (rice) assessed as growth inhibition at 15 g/ha post-emergence treatment measured after 15 days by crop-selectivity assay; type: organism-based; conditions: in vivo, read-out: GI
[17] = Phytotoxicity against Oryza sativa (rice) assessed as growth inhibition at 30 g/ha pre-emergence treatment measured after 15 days by crop-selectivity assay; type: organism-based; conditions: in vivo, read-out: GI
[18] = Phytotoxicity against Brassica rapa subsp. oleifera assessed as growth inhibition at 15 g/ha post-emergence treatment measured after 15 days by crop-selectivity assay; type: organism-based; conditions: in vivo, read-out: GI
[19] = tested on: Digitaria sanguinalis; assay: Herbicidal activity against crabgrass Digitaria sanguinalis(hairy crabgrass) assessed as weed growth inhibition at post-emergence treatment […]; type: functional, organism-based; procedure, shortened: as §2
[20] = tested on: Brassica rapa subsp. oleifera; assay: Phytotoxicity against Brassica rapa subsp. oleifera assessed as growth inhibition at 7.5 g/ha pre-emergence treatment measured after 15 days by crop-selectivity assay; type: organism-based; conditions: in vivo, other, 360 h
[21] = tested on: Echinochloa crus-galli; assay: Herbicidal activity against Echinochloa crus-galli (barnyard grass) (barnyard grass) assessed as weed growth inhibition at 75 g/ha pre-emergence treatment […]; type: functional; conditions: read-out: GI; procedure, shortened: as §2
[22] = tested on: Brassica rapa subsp. oleifera; assay: Phytotoxicity against Brassica rapa subsp. oleifera assessed as growth inhibition at 15 g/ha pre-emergence treatment measured after 15 days by crop-selectivity assay; type: organism-based; conditions: in vivo, other, 360 h
[23] = tested on: Abutilon theophrasti; assay: Herbicidal activity against Abutilon theophrasti (velvetleaf) assessed as weed growth inhibition at 75 g/ha post-emergence treatment […]; type: functional; conditions: read-out: GI; procedure, shortened: as §2
[24] = tested on: Abutilon theophrasti; assay: Herbicidal activity against Abutilon theophrasti (velvetleaf) assessed as weed growth inhibition at 75 g/ha pre-emergence treatment […]; type: functional; conditions: read-out: GI; procedure, shortened: as §2
[25] = tested on: Gossypium; assay: Phytotoxicity against Gossypium (cotton) assessed as growth inhibition at 30 g/ha pre-emergence treatment measured after 15 days by crop-selectivity assay; type: organism-based; conditions: in vivo, other, 360 h
[26] = Phytotoxicity against Brassica rapa subsp. oleifera assessed as growth inhibition at 7.5 g/ha post-emergence treatment measured after 15 days by crop-selectivity assay; type: organism-based; conditions: in vivo, read-out: GI
[27] = tested on: Glycine max; assay: Phytotoxicity against Glycine max (soybean) assessed as growth inhibition at 30 g/ha pre-emergence treatment measured after 15 days by crop-selectivity assay; type: organism-based; conditions: in vivo, other, 360 h
[28] = Phytotoxicity against Brassica rapa subsp. oleifera assessed as growth inhibition at 75 g/ha pre-emergence treatment measured after 15 days by crop-selectivity assay; type: organism-based; conditions: in vivo, read-out: GI
[29] = tested on: Abutilon theophrasti; assay: Herbicidal activity against Abutilon theophrasti (velvetleaf) assessed as weed growth inhibition at post-emergence treatment […]; type: functional, organism-based; procedure, shortened: as §2
[30] = tested on: Gossypium; assay: Phytotoxicity against Gossypium (cotton) assessed as growth inhibition at 150 g/ha pre-emergence treatment measured after 15 days by crop-selectivity assay; type: organism-based; conditions: in vivo, other, 360 h
[31] = tested on: Zea mays; assay: Phytotoxicity against Zea mays (maize) assessed as growth inhibition at 15 g/ha pre-emergence treatment measured after 15 days by crop-selectivity assay; type: organism-based; conditions: in vivo, other, 360 h; procedure, shortened: as §1
[32] = tested on: Echinochloa crus-galli; assay: Herbicidal activity against Echinochloa crus-galli (barnyard grass) (barnyard grass) assessed as weed growth inhibition at 75 g/ha post-emergence treatment […]; type: functional; conditions: read-out: GI; procedure, shortened: as §2
[33] = tested on: Glycine max; assay: Phytotoxicity against Glycine max (soybean) assessed as growth inhibition at 15 g/ha pre-emergence treatment measured after 15 days by crop-selectivity assay; type: organism-based; conditions: in vivo, other, 360 h
[34] = Phytotoxicity against Brassica rapa subsp. oleifera assessed as growth inhibition at 30 g/ha pre-emergence treatment measured after 15 days by crop-selectivity assay; type: organism-based; conditions: in vivo, read-out: GI
[35] = Phytotoxicity against Gossypium (cotton) assessed as growth inhibition at 15 g/ha post-emergence treatment measured after 15 days by crop-selectivity assay; type: organism-based; conditions: in vivo, read-out: GI
[36] = tested on: Digitaria sanguinalis; assay: Herbicidal activity against crabgrass Digitaria sanguinalis(hairy crabgrass) assessed as weed growth inhibition at 75 g/ha pre-emergence treatment […]; type: functional; conditions: read-out: GI; procedure, shortened: as §2
[37] = Phytotoxicity against Zea mays (maize) assessed as growth inhibition at 7.5 g/ha post-emergence treatment measured after 15 days by crop-selectivity assay; type: organism-based; conditions: in vivo, read-out: GI; procedure, shortened: as §1
[38] = Phytotoxicity against Triticum aestivum (wheat) assessed as growth inhibition at 150 g/ha pre-emergence treatment measured after 15 days by crop-selectivity assay; type: organism-based; conditions: in vivo, read-out: GI
[39] = tested on: Gossypium; assay: Phytotoxicity against Gossypium (cotton) assessed as growth inhibition at 75 g/ha pre-emergence treatment measured after 15 days by crop-selectivity assay; type: organism-based; conditions: in vivo, other, 360 h

Structure (SMILES)	inhibition at 360 h [1] [%]	inhibition at 360 h [2] [%]	inhibition at 360 h [3] [%]	inhibition at 360 h [4] [%]	inhibition at 360 h [5] [%]	growth inhibition (GI) [6]	growth inhibition (GI) [7]	inhibition at 360 h [8] [%]	inhibition at 360 h [9] [%]	inhibition of growth at 75 g/ha [10] [%]	inhibition of growth at 75 g/ha [11] [%]	inhibition at 360 h [12] [%]	inhibition of growth at 75 g/ha [13] [%]	inhibition at 360 h [14] [%]	inhibition at 360 h [15] [%]	inhibition at 360 h [16] [%]	inhibition at 360 h [17] [%]	inhibition at 360 h [18] [%]	IC50 [19] [g/ha]	growth inhibition (GI) [20]	also measured
C#CCN1C(=O)COc2cc(F)c(N3C(=O)C4=C(CCCC4)C3=O)cc21 [FLUMIOXAZIN]	> 10	> 10	> 10	> 10	> 10	Non-toxic	Non-toxic	> 10	> 10	> 80	> 80	> 10	> 80	> 10	> 10	> 10	> 10	> 10	2.5	Non-toxic	inhibition of growth at 75 g/ha [21]: > 80%; growth inhibition (GI) [22]: Non-toxic; inhibition of growth at 75 g/ha [23]: > 80%; inhibition of growth at 75 g/ha [24]: > 80%; growth inhibition (GI) [25]: Non-toxic; inhibition at 360 h [26]: > 10%; growth inhibition (GI) [27]: Non-toxic; inhibition at 360 h [28]: > 10%; IC50 [29]: 1 g/ha; growth inhibition (GI) [30]: Non-toxic; growth inhibition (GI) [31]: Non-toxic; inhibition of growth at 75 g/ha [32]: > 80%; growth inhibition (GI) [33]: Non-toxic; inhibition at 360 h [34]: > 10%; inhibition at 360 h [35]: > 10%; inhibition of growth at 75 g/ha [36]: > 80%; inhibition at 360 h [37]: > 10%; inhibition at 360 h [38]: > 10%; growth inhibition (GI) [39]: Non-toxic
C#CCN1C(=O)COc2cc(F)c(N3C(=O)c4ccc(F)cc4C3=O)cc21	> 10	> 10	> 10	> 10	> 10	Non-toxic	Non-toxic	1	> 10	> 80	> 80	> 10	> 80	> 10	> 10	> 10	> 10	> 10	4.8	Non-toxic	inhibition of growth at 75 g/ha [21]: > 80%; growth inhibition (GI) [22]: Non-toxic; inhibition of growth at 75 g/ha [23]: > 80%; inhibition of growth at 75 g/ha [24]: > 80%; growth inhibition (GI) [25]: Non-toxic; inhibition at 360 h [26]: > 10%; growth inhibition (GI) [27]: Non-toxic; inhibition at 360 h [28]: > 10%; IC50 [29]: 3.6 g/ha; growth inhibition (GI) [30]: Non-toxic; growth inhibition (GI) [31]: Non-toxic; inhibition of growth at 75 g/ha [32]: > 80%; growth inhibition (GI) [33]: Non-toxic; inhibition at 360 h [34]: > 10%; inhibition at 360 h [35]: > 10%; inhibition of growth at 75 g/ha [36]: > 80%; inhibition at 360 h [37]: 1%; inhibition at 360 h [38]: > 10%; growth inhibition (GI) [39]: Non-toxic
